Assay results pooled from the literature.
Protocols differ between the studies behind these lines.
Target: Casein kinase I isoform delta (CSNK1D, Homo sapiens, UniProt P48730)

Compound	test	conditions	remaining binding
CN(C)c1nccc(-c2cnc3ncccn23)n1	binding	1 µM	57%
Nc1ncc2c(n1)-c1c([nH]c3ccc(C#CC4CC4)cc13)CCCC2	binding, competition with immobilised ligand	1 µM	91%
COc1cnc(Nc2cccc(S(N)(=O)=O)c2)nc1N1CCN(c2ccccc2)CC1	binding, competition with immobilised ligand	1 µM	97%
O=C(NCCCN1CCOCC1)c1ccc(Nc2ncc(Cl)c(-c3ccc(Cl)s3)n2)cc1	binding, competition with immobilised ligand	1 µM	100%
CC1CCCN1c1nccc(-c2cnn3ncccc23)n1 (stereo not drawn)	binding	1 µM	100%
COc1cnc(Nc2cccc(S(N)(=O)=O)c2)nc1N1CCN(c2ccccc2)C(=O)C1	binding, competition with immobilised ligand	1 µM	98%
C[C@@H]1CN(c2cc(-c3n[nH]c4ccc(OC5(C)CC5)cc34)ncn2)C[C@H](C)O1	cell-free assay, competition with immobilised ligand	0.1 µM	80%
O=C(Nc1c[nH]nc1C(=O)NC1CCNCC1)c1cc(F)cc(F)c1	binding, competition with immobilised ligand	1 µM	95%
Cc1cc(C)c(-n2ccn3nc(-c4cccnc4)cc23)cc1NC(=O)c1cc(C#N)cc(S(F)(F)(F)(F)F)c1	cell-free assay, competition with immobilised ligand	0.1 µM	100%
F[C@@H]1CCN(c2nccc(-c3cnn4ncccc34)n2)C1	binding	1 µM	83%
CCOCCn1cc(C(=O)Nc2ccc(-n3nc(-c4cccnc4)cc3C(F)(F)F)cn2)ccc1=O	cell-free assay, competition with immobilised ligand	1 µM	100%
CC(C)(C)c1ccc(-c2nc(CBr)nn2-c2cccc(O)c2)cc1	cell-free assay, competition with immobilised ligand	10 µM	82%
C[C@H]1CCN(c2nccc(-c3cnn4ncccc34)n2)C1	binding	1 µM	71%
CNCc1ccccc1-c1csc([C@@H](C)Nc2nc(C)nc3cc(OC)c(OC)cc23)c1	cell-free assay, competition with immobilised ligand	1 µM	82%
NC(=O)c1nc(Nc2ccccc2)sc1NC(=O)C1CCCCC1	cell-free assay, competition with immobilised ligand	10 µM	6.8%
Cc1cnn2ncc(-c3ccnc(N(C)C)n3)c2c1	binding	1 µM	69%
O=C(NCCCN1CCOCC1)c1ccc(Nc2nccc(-c3cc4ccccc4s3)n2)cc1	binding, competition with immobilised ligand	1 µM	92%
CN(C)c1ncnc(-c2ccc3nc(Nc4cc(CN5CCN(C(=O)CC(F)(F)F)CC5)ccn4)[nH]c3c2)c1Cl	cell-free assay, competition with immobilised ligand	1 µM	83%
COC(=O)Nc1nc2ccc(C(=O)c3ccccc3)cc2[nH]1	cell-free assay, competition with immobilised ligand	10 µM	36%
CNC(=O)Nc1ccc2c(c1)CC[C@@]21OC(=O)N(CC(=O)N(Cc2ccc(F)cc2)[C@@H](C)C(F)(F)F)C1=O	cell-free assay, competition with immobilised ligand	1 µM	99%
CN(c1nccc(-c2cnn3ncccc23)n1)C1CC1	binding	1 µM	100%
COc1ccc2c(c1)O[C@H](c1ccc(OC)c(OC)c1)C[C@@H]2NC(=O)C1(c2ccc3c(c2)OC(F)(F)O3)CC1	cell-free assay, competition with immobilised ligand	1 µM	92%
O=C(c1ccc(Nc2ncc(Cl)c(-c3cc4ccccc4s3)n2)cc1)N1CCC(N2CCCC2)CC1	binding, competition with immobilised ligand	1 µM	100%
COc1ncc2cc3ccccc3nc2c1C#N	cell-free assay, competition with immobilised ligand	5 µM	93%
